This is a sample that favours compounds with a hit; in the whole collection about 3.4% have one here.
Ecoli rRNA inh – reduced GFP signal of wild-type E. coli, primary screen, bacterial rRNA inhibitor project, GFP/RFP fluorescence, OD600, single point; GFP signal change (wild-type ribosome), % (concentration not given with the values); 1.6% of 350,000 active; E. coli WT GFP vs humanized-ribosome RFP mutants, 24 h; stronger effect = lower value; DMSO median 0, no signal -100;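 active means significant combined selectivity score with lowered wild-type GFP, culture density cut under 30%, mutant RFP and density less affected; inactive means any of these conditions unmet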
ERAP1 inh – human ERAP1 aminopeptidase inhibitors, primary screen, biochemical, single point, plate reader | Endoplasmic reticulum aminopeptidase 1 (Homo sapiens), Q9NZ08 | recombinant ERAP1, Leu-AMC fluorescence, 60 min | inhibition, % at 10.7 µM | 0.15% of 340,000 active;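 active means mean replicate inhibition of at least 30%, or all replicates individually reaching that 30% level; inactive means mean below 30% and not every replicate reaching it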
S100A4 inh HTS – inhibitors of S100A4-myosin IIA peptide binding, primary screen, biochemical, fluorescence polarization, TAMRA-MyoIIA peptide; inhibition, % at 10.7 µM; 0.14% of 360,000 active; Protein S100-A4 (Homo sapiens), P26447;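 active means mean inhibition of at least 70% across replicates, with every replicate also reaching that level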
Target sequence (P26447 whole entry, looked up): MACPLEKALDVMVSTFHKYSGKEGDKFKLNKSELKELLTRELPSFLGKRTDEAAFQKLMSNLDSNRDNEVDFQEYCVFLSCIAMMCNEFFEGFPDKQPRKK
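Material: S100A4 monomer protein / Buffer or medium: 50 mM HEPES pH 7.2, 10 mM CaCl2, 100 mM KCl / Times: 5 min incubation before reading / Benchmarks: neutral control DMSO, positive control TFP / Reagent: labelled myosin peptide probe, 5 nM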
SIRT5 inh – SIRT5 desuccinylase inhibitors, primary screen, biochemical, fluorescence imaging, single point, set 5; 1.1% of 330,000 active; NAD-dependent protein deacylase sirtuin-5, mitochondrial (Homo sapiens), Q9NXA8; Purified SirT5, succinyl-peptide AMC, trypsin-coupled fluorescence; inhibition, % at 15 µM; in the data active means inhibition above about 15%
Target sequence (Q9NXA8 whole entry, looked up): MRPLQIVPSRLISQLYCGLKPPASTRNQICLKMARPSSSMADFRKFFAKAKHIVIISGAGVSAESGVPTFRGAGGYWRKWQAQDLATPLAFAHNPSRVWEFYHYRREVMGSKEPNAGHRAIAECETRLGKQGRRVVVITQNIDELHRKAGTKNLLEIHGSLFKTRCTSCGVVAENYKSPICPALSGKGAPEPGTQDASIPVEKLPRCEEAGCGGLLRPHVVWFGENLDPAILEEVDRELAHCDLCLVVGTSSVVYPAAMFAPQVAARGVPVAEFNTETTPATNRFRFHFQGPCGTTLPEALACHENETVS
E-sel inducer – E-selectin induction in HUVECs, primary screen, imaging, HUVEC, immunofluorescence imaging, single point. P16581. normalized: neutral wells 0, TNF-alpha wells 100. activation, % at 7.58 µM. 0.37% of 260,000 active. AID 686992, 2013;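 active means mean E-selectin-positive cell signal at least 10% of the positive control, reached in at least 60% of replicates, without over 20% cell loss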
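Assay system: HUVEC, human umbilical vein endothelial cells / Amount: 3,000 HUVEC/well / Controls: TNF-alpha positive control, DMSO neutral control / Compound dosing: single concentration / Medium: EGM-2 over gelatin coat / Evaluation: percent E-selectin-positive cells / Signal: immunofluorescence imaging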
AF4-AF9 inh – inhibitors of AF4 peptide binding to AF9, primary screen, biochemical, AlphaScreen, biotin-AF4 peptide, FLAG-AF9, single point; Protein AF-9 (Homo sapiens), P42568; inhibition, % at 10 µM; 0.47% of 350,000 active; AID 651704, 2012;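 active means every replicate reaching a set inhibition limit, whatever the replicate mean, cut at about 25% in these data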
Large screens that a line does not name were inactive.

Cc1cccc(-c2ccc([C@@H]3[C@H](CO)N4CCCCN(S(=O)(=O)c5ccccc5C)C[C@@H]34)cc2)c1	Ecoli rRNA inh -43
O=C(CCc1nc2ccccc2s1)OCC(=O)c1ccc[nH]1	Ecoli rRNA inh -27
O=C(Cn1cnc(S(=O)(=O)N2CCCC2)c1)Nc1cccc(Br)c1	SIRT5 inh 18.9 (no result: E-sel inducer)
COc1ccc(N2CCN(C(=O)CCc3cc(OC)c(OC)c(OC)c3)CC2)cc1	none
CCCCCCCCCCOC(=O)C[N+](C)(C)C/C=C(/C)Cl	ERAP1 inh 36
COc1ccc(S(=O)(=O)N(C)C[C@H]2Oc3ccc(NS(=O)(=O)c4cccs4)cc3C(=O)N([C@@H](C)CO)C[C@H]2C)cc1	none
C[C@@H]1CN([C@H](C)CO)C(=O)c2cc(NC(=O)c3ccncc3)ccc2O[C@@H]1CN(C)C(=O)Nc1ccc2c(c1)OCO2	SIRT5 inh 20, E-sel inducer 40
C[C@@H]1CN([C@H](C)CO)C(=O)c2cc(NS(=O)(=O)c3ccc(F)cc3)ccc2O[C@@H]1CN(C)Cc1ccc(-c2ccccc2)cc1	SIRT5 inh 15.9
O=C(Cc1ccccc1)NNC(=S)Nc1ccccc1	none (no result: E-sel inducer)
COc1ccc2c3c(n(C)c2c1)[C@@H](CO)N(C(=O)NC(C)C)CC31CN(CC2CCOCC2)C1	none
O=C(C[C@@H]1C[C@H]2c3cc(NC(=O)c4cccnc4)ccc3O[C@H]2[C@@H](CO)O1)NCc1cc(F)ccc1F	none
C[C@H](CO)N1C[C@H](C)[C@@H](CN(C)Cc2cccc(F)c2)Oc2cc(-c3ccc(F)cc3)ccc2S1(=O)=O	none (no result: ERAP1 inh, S100A4 inh HTS, SIRT5 inh, AF4-AF9 inh)
C[C@@H]1CN([C@H](C)CO)C(=O)c2cccc(NS(=O)(=O)c3ccc(F)cc3)c2O[C@@H]1CN(C)C(=O)Nc1ccccc1	none
C[C@@H]1CCCCO[C@@H](CN(C)C)[C@H](C)CN([C@@H](C)CO)C(=O)c2cc(NS(C)(=O)=O)ccc2O1	none
COc1cc(Cl)c(C)cc1NC(=O)CSc1nnc(CCC(=O)O)c(=O)[nH]1	SIRT5 inh 22 (no result: E-sel inducer)
COc1ccc(S(=O)(=O)Nc2ccc3c(c2)C(=O)N([C@@H](C)CO)C[C@@H](C)[C@H](CN(C)S(=O)(=O)c2ccccc2)OCCCC[C@H](C)O3)cc1	SIRT5 inh 22
COC(=O)[C@H](Cc1ccccc1)NCCCn1cnc(C(=O)Nc2ccc(C)c(C)c2)n1	Ecoli rRNA inh -35 (no result: ERAP1 inh)
CN(C)c1cccc(C(=O)NCc2ccc3c(c2)OCO3)c1	E-sel inducer 29
COc1cc(C2(c3ccc(O)c(OC)c3)C(=O)N(C)c3ccc(Br)cc32)ccc1O	none (no result: E-sel inducer)
CCN(CC)CCOC(=O)c1ccc(NC(=O)CCCN2C(=O)/C(=C\c3cccs3)SC2=S)cc1	Ecoli rRNA inh -27
C[C@H](CO)N1C[C@H](C)[C@@H](CN(C)C(=O)Nc2cccc3ccccc23)OCc2cnnn2CCCC1=O	none
CCc1ccc([C@@H]2CC=C(C(=O)O)[C@H](c3ccc(C(C)(C)C)cc3)N2S(=O)(=O)c2ccc(C)cc2)cc1	SIRT5 inh 22
Cc1c(NC(=O)c2ccc([N+](=O)[O-])o2)cccc1-c1nc2ncccc2o1	Ecoli rRNA inh -23.6
O=C(c1ccc(Cl)cc1)N1CCN(c2cccc3[nH]ccc23)CC1	Ecoli rRNA inh -25 (no result: E-sel inducer)
Cc1ccc(CCSc2ccc(C(C)C)cc2)cn1	none (no result: E-sel inducer)
Cc1noc(NS(=O)(=O)c2ccc(NC(=O)c3cc(=O)c4ccccc4o3)cc2)c1C	none (no result: E-sel inducer)
Oc1ccc(/C=C/c2ccc3cccc(O)c3n2)cc1Br	AF4-AF9 inh 26
Cc1cc(/C=C\c2ccccc2)nc2ccccc12	AF4-AF9 inh 26.4 (no result: E-sel inducer)
Cc1ccnc(NS(=O)(=O)c2ccc(NC(=O)c3cccc(Cl)c3)cc2)n1	none
c1ccc2c(c1)ncn2-c1ccc(-c2ccnc3ncnn23)cc1	none
CSc1ccccc1NC(=O)Cn1c([N+](=O)[O-])cnc1C	AF4-AF9 inh 42
CCN(CC)c1ccc(/C=N/NC(=O)c2ccc3c(c2)OCCO3)cc1	none
COCCCNC(=S)N1CCN(c2nc3ccccc3s2)CC1	Ecoli rRNA inh -29.8
C[C@@H]1CN([C@H](C)CO)C(=O)c2cc(N(C)C)ccc2O[C@@H](C)CCCCO[C@@H]1CN(C)Cc1ccc(C(=O)O)cc1	none
CCN(c1ccccc1)S(=O)(=O)c1ccc(OC)c(OC)c1	Ecoli rRNA inh -18 (no result: E-sel inducer)
C[C@@H]1CCCCO[C@@H](CN(C)Cc2ccccc2)[C@H](C)CN([C@H](C)CO)C(=O)c2cc(NC(=O)CCC(F)(F)F)ccc2O1	none
COc1ccc(-c2noc(CSc3nnc(Cc4ccccc4)n3-c3cccc(C)c3)n2)cc1OC	Ecoli rRNA inh -26.2 (no result: E-sel inducer)
CC(C)[C@@H]1COCn2nncc2CC[C@H](Cc2ccc(-c3ccccc3)cc2)C(=O)N1	none (no result: ERAP1 inh, S100A4 inh HTS, SIRT5 inh, E-sel inducer, AF4-AF9 inh)
C[C@@H]1CN([C@@H](C)CO)C(=O)c2cc(NC(=O)Nc3ccc4c(c3)OCO4)ccc2O[C@H]1CN(C)C	E-sel inducer 45
Cc1ccc(-c2ccc3c(c2)O[C@H](CN(C)C(=O)C2CC2)[C@H](C)CN([C@@H](C)CO)S3(=O)=O)cc1	none
CC(C)(C)OC(=O)C[C@@H]1C/C=C\C[C@H](CC(=O)N[C@H](CO)Cc2ccccc2)C(=O)N[C@H](Cc2ccccc2)COC1=O	none (no result: SIRT5 inh)
O=C(CCN1CCCCC1)NCC[C@H]1CC[C@H](NC(=O)C2CCCCC2)[C@H](CO)O1	none (no result: ERAP1 inh, S100A4 inh HTS, SIRT5 inh, AF4-AF9 inh)
CC(=Cc1ccccc1)C=C1SC(=S)N(CCCC(=O)Nc2ccc(C(=O)O)cc2)C1=O	Ecoli rRNA inh -23, SIRT5 inh 27 (no result: ERAP1 inh)
CCC(CC)NC(=O)Nc1ccc(F)c(Cl)c1	E-sel inducer 27.2
O=C(Nc1nccs1)c1ccc(Cl)cc1[N+](=O)[O-]	none (no result: E-sel inducer)
CCCN(CC1CC1)c1cc2c(c3c1ccn3C)C1CCC2C1 (centres undefined)	AF4-AF9 inh 48
CC(C)(C)OC(=O)N(CCc1ccccc1)Cc1ccc(OCc2cccc(NC(=O)C3CCC3)c2)cc1	none (no result: ERAP1 inh, SIRT5 inh)
CCn1c(N)c(C(=O)COC(=O)CCc2nc3ccccc3c(=O)[nH]2)c(=O)[nH]c1=O	none (no result: E-sel inducer)
S=C(c1cn(Cc2ccc(Br)cc2)c2ccccc12)N1CCOCC1	none (no result: Ecoli rRNA inh, ERAP1 inh, S100A4 inh HTS, SIRT5 inh, AF4-AF9 inh)
O=C(Nc1cc(F)ccc1F)N1CC(=O)N2[C@H](C1)[C@@H](c1ccc(C#CC3CCCC3)cc1)[C@@H]2CO	none
COc1ccc(N2CCN(C(=O)NCc3ccc(C)cc3)CC2)cc1	none
Cc1ccc(S(=O)(=O)N(C)C[C@H]2OCCCC[C@H](C)Oc3ccc(NS(=O)(=O)c4ccc(F)cc4)cc3C(=O)N([C@@H](C)CO)C[C@@H]2C)cc1	none

From PubChem
